ChEMBL document CHEMBL2086358, “Discovery of structurally-diverse inhibitor scaffolds by high-throughput screening of a fragment library with dimethylarginine dimethylaminohydrolase” (Bioorg Med Chem, 2012)
Calls of active or inactive are those of the source. No cut-off for these calls is given here.

How the values were obtained:
Pseudomonas aeruginosa [1] = experiment: Inhibition of Pseudomonas aeruginosa His6-tagged DDAH expressed in Escherichia coli BL21(DE3) using S-methyl-Lthiocitrulline as substrate up to 1 mM measured every 20 secs for 10 mins by fluorescence spectrophotometry
[2] = target: T1, N(G),N(G)-dimethylarginine dimethylaminohydrolase 1 (Homo sapiens, UniProt O94760); experiment: (§1) Inhibition of human recombinant His6-tagged DDAH1 expressed in Escherichia coli BL21(DE3) using Nomega,Nomega-dimethyl-L-arginine as substrate at 400 uM after 1 to 2 hrs by colorimetric ureido derivitization assay
Summary of the method: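 Rapid-onset secondary assay. Compound (400 μM) mixed with ADMA (300 μM, 2.5-fold over KM) in Reaction Buffer (Na2HPO4 172 mM, KCl 172 mM, Tween-20 0.02%, EDTA 2 mM, pH 7.3). Started with human DDAH-1 (1 μM final), run 1–2 h, quenched with HCl (1 M final). Ureido product read colorimetrically; ≥20% inhibition counted as a hit.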

Pseudomonas aeruginosa [3] = experiment: Inhibition of Pseudomonas aeruginosa His6-tagged DDAH expressed in Escherichia coli BL21(DE3) using S-methyl-Lthiocitrulline as substrate at 100 uM measured every 20 secs for 10 mins
[4] = target: T1, N(G),N(G)-dimethylarginine dimethylaminohydrolase 1; experiment: as §1, with “uM incubated for 10 to 20 mins prior to substrate addition measured” for “uM”, “assay in presence of 2 mM reduced glutathione” for “assay”
Summary of the method: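 Compound (400 μM) preincubated 10–20 min at room temperature with human DDAH-1 (1 μM) and reduced glutathione (2 mM) in Reaction Buffer, pH 7.3. ADMA (300 μM) then added; 1–2 h at room temperature, HCl quench (1 M final), colorimetric ureido derivatization. Inhibition compared against assays without glutathione.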

[5] = target: T1, N(G),N(G)-dimethylarginine dimethylaminohydrolase 1; experiment: Inhibition of human recombinant His6-tagged DDAH1 expressed in Escherichia coli BL21(DE3) using Nomega,Nomega-dimethyl-L-arginine as substrate after 80 mins by colorimetric ureido derivitization assay
[6] = target: T1, N(G),N(G)-dimethylarginine dimethylaminohydrolase 1; experiment: Reversible inhibition of human recombinant His6-tagged DDAH1 expressed in Escherichia coli BL21(DE3) using 1 mM Nomega,Nomega-dimethyl-L-arginine as substrate incubated up to 120 mins prior to substrate addition measured after 120 mins by colorimetric ureido derivitization assay
Summary of the method: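 Human DDAH-1 (30 μM) incubated at room temperature with compound (0–2 mM) in Na2HPO4 100 mM, NaCl 100 mM, EDTA 2 mM, Tween-20 0.02%, pH 7.25, with or without reduced glutathione (2 mM). After 0–120 min, diluted 40-fold into ADMA (1 mM) in the same buffer. Incubated a further 120 min, quenched with HCl (300 mM final), and L-citrulline read colorimetrically.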

[7] = target: T1, N(G),N(G)-dimethylarginine dimethylaminohydrolase 1; experiment: Inhibition of human recombinant His6-tagged DDAH1 expressed in Escherichia coli BL21(DE3) using S-methyl-L-thiocitrulline as substrate at 100 uM by CPM-based fluorescence spectrophotometry
Summary of the method: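 Primary HTS run in duplicate. Compound at 100 μM with human DDAH-1 (20 nM), S-methyl-L-thiocitrulline (0.4 μM) and CPM (3.5 μM) in K2HPO4 172 mM, KCl 172 mM, EDTA 2 mM, Tween-20 0.02%, DMSO 1%, pH 7.3. Enzyme–compound preincubation 10 min.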

[8] = target: T1, N(G),N(G)-dimethylarginine dimethylaminohydrolase 1; experiment: Competitive inhibition of human recombinant His6-tagged DDAH1 expressed in Escherichia coli BL21(DE3) using Nomega,Nomega-dimethyl-L-arginine as substrate after 80 mins by double-reciprocal plot analysis
Pseudomonas aeruginosa [9] = experiment: Ratio of Kinact to KI for Pseudomonas aeruginosa His6-tagged DDAH expressed in Escherichia coli BL21(DE3) using S-methyl-Lthiocitrulline as substrate up to 1 mM measured every 20 secs for 10 mins by fluorescence spectrophotometry
[10] = target: T1, N(G),N(G)-dimethylarginine dimethylaminohydrolase 1; experiment: Inhibition of human recombinant His6-tagged DDAH1 expressed in Escherichia coli BL21(DE3) using Nomega,Nomega-dimethyl-L-arginine as substrate at 400 uM by colorimetric ureido derivitization assay; conditions: TDE = time-dependent effect

T1 sequence (O94760 whole entry): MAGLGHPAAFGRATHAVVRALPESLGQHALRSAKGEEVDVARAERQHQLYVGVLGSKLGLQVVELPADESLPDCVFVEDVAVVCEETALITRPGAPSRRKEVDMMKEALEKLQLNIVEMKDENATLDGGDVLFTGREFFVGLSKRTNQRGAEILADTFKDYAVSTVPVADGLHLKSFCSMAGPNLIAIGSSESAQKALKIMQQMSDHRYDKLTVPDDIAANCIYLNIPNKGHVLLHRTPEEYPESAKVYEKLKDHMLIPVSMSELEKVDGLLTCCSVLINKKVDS

inhibition (Pseudomonas aeruginosa [1])	inhibition [2] [%]	inhibition (Pseudomonas aeruginosa [3]) [%]	inhibition [4] [%]	IC50 [5] [mM]	inhibition [6]	inhibition [7] [%]	Ki [8] [mM]	Ratio (Pseudomonas aeruginosa [9]) [M⁻¹ s⁻¹]	inhibition [10]	Structure (SMILES)
inactive	36	1	25	1.4	Active	4	0.8	–	–	CCc1nc2ccccc2[nH]1
–	74	89	95	–	–	55	–	4.8	tde	Cc1cc(Br)ccn1
–	56	50	46	–	–	17	–	0.65	tde	OCc1cc(Cl)ccn1
–	21	–	23	2.7	Active	–	1.7	–	–	NCCSc1nc2ccccc2o1
